Only some compounds are listed: those with a hit (about 2.5% of all), similar ones and a draw of the others.
VIM-2 inhibitor: blocks Pseudomonas aeruginosa VIM-2 metallo-beta-lactamase; AID 1527; 0.89% of 290,000 active; purified VIM-2, nitrocefin hydrolysis, epi-absorbance fluorescence; inhibition, % at 5.6 µM;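 active means inhibition above the mean of all tested compounds plus 3 SD, cutoff set per screening run, cut at about 7.5% in these data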;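 further: red hydrolysis product quenches plate fluorescence so inhibitors raise well fluorescence; 0% = enzyme with DMSO and 100% = DMSO without enzyme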
dFosB act: activators of mouse delta FosB homodimer; P13346; purified delta FosB, TAMRA-CDK5 oligo fluorescence polarization; percent of positive-control signal above neutral wells; 0.99% of 340,000 active; AID 493131; activation, % at 25 µM;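 active means mean activation above about 17%, with every replicate also reaching it, limit read from the data, passing the limit was not always enough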
Target sequence (P13346 whole entry, looked up): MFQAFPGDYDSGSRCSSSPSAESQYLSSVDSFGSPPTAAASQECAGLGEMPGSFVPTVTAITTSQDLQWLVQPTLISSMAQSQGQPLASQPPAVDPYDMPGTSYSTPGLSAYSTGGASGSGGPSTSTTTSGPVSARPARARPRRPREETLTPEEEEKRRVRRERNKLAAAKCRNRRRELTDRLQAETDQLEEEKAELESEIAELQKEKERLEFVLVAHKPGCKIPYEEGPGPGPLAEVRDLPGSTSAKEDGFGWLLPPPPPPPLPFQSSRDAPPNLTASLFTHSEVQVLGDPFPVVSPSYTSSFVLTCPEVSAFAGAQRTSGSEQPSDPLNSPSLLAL
IMP-1 inh-1: inhibitors of Pseudomonas aeruginosa IMP-1 metallo-beta-lactamase; purified IMP-1, nitrocefin hydrolysis, epi-absorbance fluorescence; inhibition, % at 5.6 µM; 0.45% of 290,000 active; AID 1556;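 active means inhibition above the mean plus 3 SD of all compounds in the same screening run, cut at about 4.5% in these data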;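 further: 0% = IMP-1 with DMSO and 100% = DMSO wells lacking enzyme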
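System: purified recombinant IMP-1 beta-lactamase. Medium: Zinc- and detergent-supplemented HEPES buffer, pH 7.1. Compound: one 5.6 µM dose […]. Schedule: 15 min preincubation plus 25 min reaction at 25 °C. Technique: Epi-absorbance fluorescence, 480 nm excitation, 530 nm emission.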
m5-HT2A agonist: agonists of mouse serotonin 5-HT2A receptor (HTR2A); P35363; AID 624169; 0.66% of 360,000 active; CHO-K1 mHTR2A beta-arrestin complementation, luminescence; percent of 30 µM serotonin response; activation, % at 7.6 µM;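 active means activation above a run cutoff, the mean activation of all tested compounds plus 3 SD, cut at about 14% in these data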;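 further: 0% = plate median of compound wells and 100% = 30 µM serotonin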
IMP-1 inh-2: selectivity counter-screen for VIM-2 inhibitors: IMP-1 metallo-beta-lactamase inhibitors; 1,300 tested, under 10 active; AID 1856; shares compounds with VIM-2 inhibitor; purified IMP-1, nitrocefin hydrolysis, epi-absorbance fluorescence; inhibition, % at 5.6 µM; call rule not given here;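 further: 0% = enzyme with vehicle and 100% = vehicle without enzyme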
VIM-2 FRET inh: counter-screen for VIM-2 inhibitors: epi-absorbance artifacts via FRET; shares compounds with VIM-2 inhibitor; inhibition, % at 5.6 µM; purified VIM-2, CCF2 FRET substrate hydrolysis; 23% of 1,300 active; AID 1857;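 active means inhibition above the mean of all tested compounds plus 3 SD, cut at about 19% in these data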;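 further: 0% = VIM-2 plus DMSO and 100% = no enzyme wells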
TEM-1 counter: TEM-1 inhibition, counter-screen for VIM-2 inhibitors; shares compounds with VIM-2 inhibitor; Purified TEM-1, nitrocefin hydrolysis, epi-absorbance fluorescence; inhibition, % at 5.6 µM; 3% of 1,300 active;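 active means inhibition above that campaign's mean inhibition plus 3 SD, cut at about 0.46% in these data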;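 further: 0% = TEM-1 with DMSO and 100% = TEM-1 with 100 µM potassium clavulanate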
Target sequence (P62593 whole entry, looked up): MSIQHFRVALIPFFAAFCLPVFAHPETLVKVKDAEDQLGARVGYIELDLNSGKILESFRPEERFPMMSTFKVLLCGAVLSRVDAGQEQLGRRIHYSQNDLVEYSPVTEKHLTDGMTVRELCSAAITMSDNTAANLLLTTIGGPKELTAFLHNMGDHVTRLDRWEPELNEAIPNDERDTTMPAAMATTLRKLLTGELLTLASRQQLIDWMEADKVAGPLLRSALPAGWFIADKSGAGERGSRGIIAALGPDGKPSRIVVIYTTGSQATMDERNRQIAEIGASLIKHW
VIM-2 confirm 2: confirmation of P. aeruginosa VIM-2 metallo-beta-lactamase inhibitors; shares compounds with VIM-2 inhibitor; purified VIM-2, nitrocefin hydrolysis, epi-absorbance; inhibition, % at 5.6 µM; 96% of 1,300 active; AID 2187;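 active means inhibition of the VIM-2 beta-lactamase enzyme above about 11% from the earlier first-round screen, limit read from the data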;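 further: 0% = VIM-2 with DMSO and 100% = buffer wells without enzyme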
* hit, by the source's call.

`CCOc1ccc(NC(=O)Cn2cc(C(=O)c3ccco3)c3ccccc32)cc1` gave VIM-2 inhibitor -1, dFosB act 6, IMP-1 inh-1 -1 and m5-HT2A agonist -3.
`Nc1nc(/C=C/c2cccnc2)nc(-c2ccccc2O)n1` gave VIM-2 inhibitor 23*, dFosB act 1, IMP-1 inh-1 -1, m5-HT2A agonist 3, IMP-1 inh-2 -3, VIM-2 FRET inh -4, TEM-1 counter -7 and VIM-2 confirm 2 60*.
CCOC(=O)[C@@H](CCc1ccccc1)N[C@H](C)C(=O)N1[C@H](C(=O)O)C[C@@H]2CCC[C@@H]21 was read as VIM-2 inhibitor -1, dFosB act 6, IMP-1 inh-1 -4 and m5-HT2A agonist 3.
O=C(Cc1ccccc1)Nc1ccc(N2CCOCC2)cc1 was read as VIM-2 inhibitor -1, dFosB act -4, IMP-1 inh-1 1 and m5-HT2A agonist -2.
CCc1cc(-c2nnn(CCC3COCCO3)c2CC)cc(CC)c1-c1cn(CCc2c[nH]c3ccccc23)nn1 (stereo not drawn) was read as m5-HT2A agonist -4.
`CCOc1ccc2nc(NCCNC(=S)NCCCN(C)C)c(C#N)cc2c1` gave VIM-2 inhibitor 13*, dFosB act -4, IMP-1 inh-1 0, m5-HT2A agonist 11, IMP-1 inh-2 -4, VIM-2 FRET inh -5, TEM-1 counter -8 and VIM-2 confirm 2 18*.
For CCc1ccc(CN2CCC(n3nccc3NC(=O)c3ccccc3OC)CC2)o1 the results were m5-HT2A agonist -4.
O=C(Nc1ccc(SC(F)(F)F)cc1)c1ccccn1 was read as VIM-2 inhibitor -3, dFosB act -1, IMP-1 inh-1 -3 and m5-HT2A agonist -7.
Screening Cc1cc(C)n(Cc2ccc(C(=O)N/N=C/c3ccc(-c4ccc([N+](=O)[O-])cc4)o3)o2)n1 returned VIM-2 inhibitor 42*, dFosB act 4, IMP-1 inh-1 -4, m5-HT2A agonist -2, IMP-1 inh-2 -1, VIM-2 FRET inh 1, TEM-1 counter 13* and VIM-2 confirm 2 14*.
`CCOC(=O)c1cnc2ccc(C(=O)OC)cc2c1NCCCN1CCOCC1` gave VIM-2 inhibitor 70*, dFosB act -11, IMP-1 inh-1 1, m5-HT2A agonist 1, IMP-1 inh-2 -4, VIM-2 FRET inh -3, TEM-1 counter -6 and VIM-2 confirm 2 82*.
`CCOC(=O)c1sc(NC(=O)CCN2CCN(C)CC2)c(C(=O)OCC)c1C` gave VIM-2 inhibitor 16*, dFosB act -7, IMP-1 inh-1 -2, m5-HT2A agonist -4, IMP-1 inh-2 -3, VIM-2 FRET inh 1, TEM-1 counter -7 and VIM-2 confirm 2 48*.
Cc1ccc(-c2nnc3c4ccccc4c(C)nn23)cc1S(=O)(=O)N1CCN(CCO)CC1 was read as VIM-2 inhibitor 25*, dFosB act -62, IMP-1 inh-1 -2, m5-HT2A agonist 5, IMP-1 inh-2 -2, VIM-2 FRET inh 14, TEM-1 counter -10 and VIM-2 confirm 2 48*.
For O=C(C1CCCO1)N1N=C(c2ccc(Br)cc2)CC1c1ccco1 (stereo not drawn) the results were VIM-2 inhibitor 18*, dFosB act -16, IMP-1 inh-1 -2, m5-HT2A agonist 1, IMP-1 inh-2 -3, VIM-2 FRET inh 57*, TEM-1 counter -5 and VIM-2 confirm 2 36*.
`CC1C(=O)C(C)C(c2ccccc2F)NC1c1ccccc1F` (stereo not drawn) gave VIM-2 inhibitor -5, dFosB act 2, IMP-1 inh-1 -3 and m5-HT2A agonist -4.
Screening CCCCN(C(=O)c1ccc([N+](=O)[O-])s1)c1c(N)n(CC(C)C)c(=O)[nH]c1=O returned dFosB act 5 and m5-HT2A agonist 5.
Screening O=C(NCCc1cn2cccnc2n1)C1CCC(=O)N(Cc2ccccc2F)C1 (stereo not drawn) returned m5-HT2A agonist 0.
For COc1ccc(C(=O)Nc2ccc(N3CCN(C)CC3)cc2)cc1OC the results were VIM-2 inhibitor 24*, dFosB act -2, IMP-1 inh-1 -5, m5-HT2A agonist 6, IMP-1 inh-2 -3, VIM-2 FRET inh 3, TEM-1 counter -6 and VIM-2 confirm 2 39*.
O=c1cnc2ccccc2n1Cc1ccccc1C(F)(F)F was read as VIM-2 inhibitor 0, dFosB act -8, IMP-1 inh-1 -1 and m5-HT2A agonist -10.
Screening COc1ccc(C2=Nn3c(nnc3-c3ccco3)SC2)cc1OC returned VIM-2 inhibitor 23*, dFosB act -13, IMP-1 inh-1 3, m5-HT2A agonist 7, IMP-1 inh-2 -3, VIM-2 FRET inh -6, TEM-1 counter -7 and VIM-2 confirm 2 31*.
Screening Cc1cc(NC(=O)COC(=O)c2cnccn2)ccc1Br returned dFosB act 0 and m5-HT2A agonist -5.
`COc1ccc2nc(SCC(=O)N3CCN(c4ccc(F)cc4)CC3)c(C#N)cc2c1` gave VIM-2 inhibitor 15*, dFosB act -13, IMP-1 inh-1 -2, m5-HT2A agonist -2, IMP-1 inh-2 -4, VIM-2 FRET inh 13, TEM-1 counter -6 and VIM-2 confirm 2 42*.
Cc1ccc(S(=O)(=O)NCCC(=O)N2CCC(C)CC2)cc1 was read as dFosB act -4 and m5-HT2A agonist 3.
`O=c1[nH]nc(-c2ccc(NCCCO)c([N+](=O)[O-])c2)c2ccccc12` gave VIM-2 inhibitor 24*, dFosB act -7, IMP-1 inh-1 -1, m5-HT2A agonist -5, IMP-1 inh-2 -2, VIM-2 FRET inh 3, TEM-1 counter -2 and VIM-2 confirm 2 34*.
Screening Cc1ccc(NC(=O)C(C)S)cc1 (stereo not drawn) returned VIM-2 inhibitor 9.6*, dFosB act -10, IMP-1 inh-1 -1, m5-HT2A agonist -3, IMP-1 inh-2 1, VIM-2 FRET inh 4, TEM-1 counter -6 and VIM-2 confirm 2 30*.
CC1=CCC(C(=O)O)(C(=O)N/N=C/c2cccs2)C(c2ccc(Cl)cc2)C1 (stereo not drawn) was read as VIM-2 inhibitor 15*, dFosB act 0, IMP-1 inh-1 -1, m5-HT2A agonist 4, IMP-1 inh-2 -4, VIM-2 FRET inh 0, TEM-1 counter -5 and VIM-2 confirm 2 4.
COc1ccc(OC/C(O)=C(\C#N)c2nc3ccccc3[nH]2)cc1 was read as VIM-2 inhibitor -5, dFosB act -3, IMP-1 inh-1 -4 and m5-HT2A agonist 5.

Source: PubChem BioAssay
